Our source for the inhibition and apoptosis rate values is PMC9123937 (International Journal of Nanomedicine, 2022).

The subject of test [1] is MHCC-97H cells. The experiment in a line: Cytotoxicity study. To be noted: Homo sapiens, MHCC97H, 96 h, read-out: 96-hour inhibition rate. The test is classed as cell-based. In short, it runs like this: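 MHCC-97H cells seeded at 3×10^3 cells/well in 96-well plates and cultured 24 h. Test compound added at final 0, 6.25, 12.5, 25, 50 or 100 μg/mL for 24, 48, 72 or 96 h at 37°C, with 0.1% DMSO as negative control. MTT (5 mg/mL stock) added for 3.5 h at 37°C, formazan dissolved in DMSO, absorbance read at 490 nm.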

Test [2] deals with MHCC-97H cells. The experiment in a line: Apoptosis assay. To be noted: 24 h. The test is classed as cell-based, human. In short, it runs like this: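 MHCC-97H cells (high-glucose DMEM, 10% FBS, 37°C, 5% CO2) seeded at 2×10^5 cells/well in 6-well plates and cultured 24 h. Test compound added at 5, 10 or 20 μmol/L for a further 24 h, with 0.1% DMSO and medium controls. Harvested cells stained with Annexin V-FITC and PI for 15 min in the dark in binding buffer, then analysed by flow cytometry.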

As for `COc1cc(/C=C/C(=O)CC(=O)/C=C/c2ccc(O)c(OC)c2)ccc1O` [CU, curcumin], the inhibition at 100 µg/mL in the test with MHCC-97H cells [1] turned out to be 68.2 ± 1.19%. The apoptosis rate stood at 17.29 ± 0.66% in the test with MHCC-97H cells [2] (5 μmol/L), 25.74 ± 0.61% in the test on MHCC-97H cells [2] (10 μmol/L) and 33.11 ± 1.00% in the test with MHCC-97H cells [2] (20 μmol/L).
